# ChEMBL document CHEMBL3526013, “Cannabinoid type 1 receptor antagonists modulate transport activity of multidrug resistance-associated proteins MRP1, MRP2, MRP3, and MRP4” (Drug Metab Dispos, 2011)
# How the values were obtained:
# [1] = biological target: T1, ATP-binding cassette sub-family C member 2 (Homo sapiens, UniProt Q92887); test: Induction of MRP2-mediated E2-17betaG transport in human MRP2 expressing HEK293 cells at 7 uM during 5 mins; format: ADME, cell-based; settings: hek293, 5 min
# T1 sequence (Q92887 whole entry): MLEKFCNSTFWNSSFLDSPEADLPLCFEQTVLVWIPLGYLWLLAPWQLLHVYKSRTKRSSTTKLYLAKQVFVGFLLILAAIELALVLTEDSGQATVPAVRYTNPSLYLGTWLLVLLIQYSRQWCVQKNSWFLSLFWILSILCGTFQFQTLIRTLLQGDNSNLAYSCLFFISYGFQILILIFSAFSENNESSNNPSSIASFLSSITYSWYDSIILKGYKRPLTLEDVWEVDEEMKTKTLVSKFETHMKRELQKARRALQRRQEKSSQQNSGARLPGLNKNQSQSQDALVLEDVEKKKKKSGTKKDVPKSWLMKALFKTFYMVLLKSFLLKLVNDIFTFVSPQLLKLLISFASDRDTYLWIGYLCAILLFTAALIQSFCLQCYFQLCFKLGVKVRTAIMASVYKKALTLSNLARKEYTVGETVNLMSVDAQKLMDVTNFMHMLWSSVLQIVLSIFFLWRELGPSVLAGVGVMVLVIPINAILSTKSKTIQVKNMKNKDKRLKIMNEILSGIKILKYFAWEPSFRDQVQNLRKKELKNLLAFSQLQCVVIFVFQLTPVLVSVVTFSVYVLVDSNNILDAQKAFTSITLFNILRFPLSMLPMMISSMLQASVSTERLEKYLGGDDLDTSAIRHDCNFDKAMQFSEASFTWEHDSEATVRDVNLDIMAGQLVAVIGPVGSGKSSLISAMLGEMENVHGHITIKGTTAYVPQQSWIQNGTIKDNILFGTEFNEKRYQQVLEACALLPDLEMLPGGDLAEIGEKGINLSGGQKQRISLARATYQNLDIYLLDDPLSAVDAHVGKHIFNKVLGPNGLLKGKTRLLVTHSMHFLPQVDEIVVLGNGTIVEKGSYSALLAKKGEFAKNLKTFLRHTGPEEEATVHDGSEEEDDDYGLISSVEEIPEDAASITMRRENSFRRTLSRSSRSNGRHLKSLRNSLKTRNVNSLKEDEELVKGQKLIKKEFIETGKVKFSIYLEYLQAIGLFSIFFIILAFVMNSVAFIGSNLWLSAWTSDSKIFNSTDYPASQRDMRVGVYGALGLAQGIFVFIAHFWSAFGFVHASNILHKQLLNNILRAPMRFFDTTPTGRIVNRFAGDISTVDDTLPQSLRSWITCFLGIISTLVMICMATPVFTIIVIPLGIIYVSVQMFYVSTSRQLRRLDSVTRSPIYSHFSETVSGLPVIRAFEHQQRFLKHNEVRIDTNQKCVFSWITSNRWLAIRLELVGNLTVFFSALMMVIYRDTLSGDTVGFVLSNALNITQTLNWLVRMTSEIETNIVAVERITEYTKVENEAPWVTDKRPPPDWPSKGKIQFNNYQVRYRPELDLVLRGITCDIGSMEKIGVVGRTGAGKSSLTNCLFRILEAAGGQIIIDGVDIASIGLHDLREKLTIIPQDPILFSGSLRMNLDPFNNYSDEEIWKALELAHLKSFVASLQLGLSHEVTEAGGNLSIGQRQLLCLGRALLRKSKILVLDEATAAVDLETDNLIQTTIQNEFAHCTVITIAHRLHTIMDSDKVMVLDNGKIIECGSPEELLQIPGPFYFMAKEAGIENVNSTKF
# Procedure, shortened: (§1)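 Inside-out membrane vesicles from HEK293 cells transduced with MRP baculovirus (5 mM butyrate at 24 h, harvested day 3). Reaction: 7.5 µg vesicles in TS buffer pH 7.4 with 4 mM ATP, 10 mM MgCl2 and [3H]E2-17βG, 37°C for 5 min. E2-17βG was 0.16 µM (MRP1), 20 µM (MRP2) or 0.12 µM (MRP4). Uptake was read by rapid filtration and scintillation counting. ATP-dependent uptake was taken as ATP minus AMP values, with drug-free uptake set at 100%. Nominal 10 or 100 µM antagonist; actual concentration measured by LC-MS/MS. Three independent experiments.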
# [2] = biological target: T2, ATP-binding cassette sub-family C member 4 (Homo sapiens, UniProt O15439); test: Inhibition of MRP4-mediated E2-17betaG transport in human MRP4 expressing HEK293 cells at 7 uM during 5 mins; format: ADME, cell-based; settings: hek293, 5 min; procedure, shortened: as §1
# T2 sequence (O15439 whole entry): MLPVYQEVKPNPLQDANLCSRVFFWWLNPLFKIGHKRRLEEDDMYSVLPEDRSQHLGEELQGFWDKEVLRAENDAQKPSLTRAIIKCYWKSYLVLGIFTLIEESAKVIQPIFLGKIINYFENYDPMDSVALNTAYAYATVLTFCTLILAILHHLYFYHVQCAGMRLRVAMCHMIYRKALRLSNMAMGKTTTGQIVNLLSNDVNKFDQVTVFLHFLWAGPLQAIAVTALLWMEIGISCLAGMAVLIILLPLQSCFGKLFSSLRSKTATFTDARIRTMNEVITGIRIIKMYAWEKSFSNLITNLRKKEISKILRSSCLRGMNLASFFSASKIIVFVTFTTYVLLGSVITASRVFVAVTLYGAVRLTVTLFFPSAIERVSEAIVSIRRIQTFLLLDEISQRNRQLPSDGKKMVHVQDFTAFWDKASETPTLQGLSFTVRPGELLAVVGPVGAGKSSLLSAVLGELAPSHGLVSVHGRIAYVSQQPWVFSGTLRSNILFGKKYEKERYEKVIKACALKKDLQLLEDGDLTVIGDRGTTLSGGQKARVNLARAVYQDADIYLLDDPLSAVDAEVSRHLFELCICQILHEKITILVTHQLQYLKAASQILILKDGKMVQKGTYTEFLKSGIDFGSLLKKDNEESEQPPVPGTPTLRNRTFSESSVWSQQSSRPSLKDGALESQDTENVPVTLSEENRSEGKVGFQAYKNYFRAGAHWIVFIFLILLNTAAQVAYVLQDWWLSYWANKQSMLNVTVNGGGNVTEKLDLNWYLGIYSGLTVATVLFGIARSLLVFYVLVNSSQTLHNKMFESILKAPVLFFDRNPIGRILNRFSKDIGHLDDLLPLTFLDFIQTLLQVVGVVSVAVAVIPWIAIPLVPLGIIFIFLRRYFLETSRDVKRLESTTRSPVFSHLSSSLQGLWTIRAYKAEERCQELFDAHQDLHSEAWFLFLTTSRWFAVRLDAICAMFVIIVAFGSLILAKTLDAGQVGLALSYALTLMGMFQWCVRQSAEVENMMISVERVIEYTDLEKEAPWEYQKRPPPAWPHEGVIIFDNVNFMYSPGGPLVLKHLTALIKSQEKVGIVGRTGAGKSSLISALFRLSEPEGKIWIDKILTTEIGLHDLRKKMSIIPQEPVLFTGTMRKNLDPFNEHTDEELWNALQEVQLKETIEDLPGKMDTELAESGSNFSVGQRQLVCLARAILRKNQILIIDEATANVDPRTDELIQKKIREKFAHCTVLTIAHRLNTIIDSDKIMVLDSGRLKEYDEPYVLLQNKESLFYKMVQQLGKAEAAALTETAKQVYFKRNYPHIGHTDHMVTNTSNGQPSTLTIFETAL
# Rattus norvegicus = test: Attenuation of CP55940-induced hypotension in iv dosed rat; format: functional
# Procedure, shortened: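 Male normotensive anaesthetized Wistar rats; antagonist given i.v. at several doses (n=2 per dose) 10 min before CP55,940 0.1 mg/kg i.v. Hypotension develops within 1 min; lowest blood pressure taken as the hypotensive effect. ED50 is the dose inhibiting the CP55,940 hypotensive effect by 50%, calculated from the linear part of the percentage dose-response curve.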
# [3] = Retention time of the compound by LC-MS/MS method; format: physicochemical
# Procedure, shortened: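 Reaction mix without radiolabel, AMP condition, with 7.5 μg eYFP vesicles. Supernatant after 16,000–20,000g spin diluted in 50% acetonitrile/0.1% TFA. Gradient of 0.1% TFA water/acetonitrile, 50→90% B over 5 min. Electrospray triple quadrupole. Duplicates, at least three experiments.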
# [4] = biological target: T3, Multidrug resistance-associated protein 1 (Homo sapiens, UniProt P33527); test: Inhibition of MRP1-mediated E2-17betaG transport in human MRP1 expressing HEK293 cells at 7 uM during 5 mins; format: ADME, cell-based; settings: hek293, 5 min; procedure, shortened: as §1
# T3 sequence (P33527 whole entry): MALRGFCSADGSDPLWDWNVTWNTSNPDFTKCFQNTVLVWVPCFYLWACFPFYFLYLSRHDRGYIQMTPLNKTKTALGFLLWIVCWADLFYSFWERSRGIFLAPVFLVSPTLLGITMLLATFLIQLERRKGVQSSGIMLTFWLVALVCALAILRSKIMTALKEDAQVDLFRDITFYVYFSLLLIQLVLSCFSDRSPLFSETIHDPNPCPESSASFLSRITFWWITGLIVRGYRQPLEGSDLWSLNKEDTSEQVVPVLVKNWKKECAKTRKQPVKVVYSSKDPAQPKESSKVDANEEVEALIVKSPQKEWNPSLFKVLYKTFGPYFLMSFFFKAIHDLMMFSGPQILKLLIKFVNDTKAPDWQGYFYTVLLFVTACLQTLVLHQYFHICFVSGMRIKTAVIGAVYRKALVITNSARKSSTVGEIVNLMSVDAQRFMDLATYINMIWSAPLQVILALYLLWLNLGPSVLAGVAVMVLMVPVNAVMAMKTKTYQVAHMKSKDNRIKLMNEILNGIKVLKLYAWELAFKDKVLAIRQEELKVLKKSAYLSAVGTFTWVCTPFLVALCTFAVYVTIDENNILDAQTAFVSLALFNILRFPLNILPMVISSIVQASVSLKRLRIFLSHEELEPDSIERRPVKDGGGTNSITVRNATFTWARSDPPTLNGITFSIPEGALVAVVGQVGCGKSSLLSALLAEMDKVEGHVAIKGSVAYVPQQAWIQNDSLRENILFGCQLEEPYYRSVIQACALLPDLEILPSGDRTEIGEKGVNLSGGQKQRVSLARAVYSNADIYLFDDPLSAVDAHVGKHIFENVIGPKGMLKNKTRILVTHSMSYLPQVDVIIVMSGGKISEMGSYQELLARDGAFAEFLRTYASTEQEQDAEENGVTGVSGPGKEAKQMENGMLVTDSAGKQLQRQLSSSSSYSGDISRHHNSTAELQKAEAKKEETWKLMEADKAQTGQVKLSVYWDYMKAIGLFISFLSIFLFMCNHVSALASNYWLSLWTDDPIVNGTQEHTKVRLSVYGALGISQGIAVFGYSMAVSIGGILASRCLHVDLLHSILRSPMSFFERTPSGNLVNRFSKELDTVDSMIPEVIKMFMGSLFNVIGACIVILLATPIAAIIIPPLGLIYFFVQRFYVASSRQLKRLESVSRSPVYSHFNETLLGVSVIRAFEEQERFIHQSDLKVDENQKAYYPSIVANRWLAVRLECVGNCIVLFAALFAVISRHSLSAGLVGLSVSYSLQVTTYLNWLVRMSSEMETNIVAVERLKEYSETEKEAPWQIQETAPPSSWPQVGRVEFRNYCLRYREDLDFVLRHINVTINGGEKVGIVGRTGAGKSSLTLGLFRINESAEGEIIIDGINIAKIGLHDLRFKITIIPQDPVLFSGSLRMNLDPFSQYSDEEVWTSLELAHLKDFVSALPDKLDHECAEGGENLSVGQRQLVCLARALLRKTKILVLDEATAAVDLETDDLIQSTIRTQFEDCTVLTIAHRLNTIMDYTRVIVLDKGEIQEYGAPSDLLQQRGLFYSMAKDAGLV
# [5] = biological target: T1, ATP-binding cassette sub-family C member 2; test: Induction of MRP2-mediated E2-17betaG transport in human MRP2 expressing HEK293 cells at 12 uM during 5 mins; format: ADME, cell-based; settings: hek293, 5 min
# Procedure, shortened: (§2)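 Inside-out membrane vesicles from HEK293 cells transduced with MRP2 baculovirus (sodium butyrate 5 mM added at 24 h, harvested day 3). 7.5 μg vesicles in TS buffer (pH 7.4) with 4 mM ATP, 10 mM MgCl2, 20 μM [3H]E2-17βG, 5 min at 37°C. Rapid filtration and scintillation counting; AMP values subtracted. Nominal 10 and 100 μM antagonist, actual levels measured by LC-MS/MS. Untreated set at 100%. Three independent experiments.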
# [6] = biological target: T2, ATP-binding cassette sub-family C member 4; test: (§3) Inhibition of MRP4-mediated E2-17betaG transport in human MRP4 expressing HEK293 cells at 12 uM during 5 mins; format: ADME, cell-based; settings: hek293, 5 min, 12 µM
# Procedure, shortened: (§4)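 MRP4-expressing HEK293 inside-out vesicles (baculovirus transduction). 7.5 μg protein with 4 mM ATP, 10 mM MgCl2 in TS buffer and 0.12 μM [3H]E2-17βG, 5 min at 37°C. Filter-bound radioactivity counted; AMP control subtracted for ATP-dependent uptake. Nominal 10/100 μM antagonist, actual concentrations by LC-MS/MS. Percent of untreated, three independent experiments.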
# [7] = biological target: T3, Multidrug resistance-associated protein 1; test: (§5) Inhibition of MRP1-mediated E2-17betaG transport in human MRP1 expressing HEK293 cells at 12 uM during 5 mins; format: ADME, cell-based; settings: hek293, 5 min, 12 µM
# Procedure, shortened: (§6)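 Inside-out membrane vesicles from MRP1-baculovirus-transduced HEK293 cells. 7.5 μg vesicles in TS buffer, 4 mM ATP, 10 mM MgCl2, 0.16 μM [3H]E2-17βG, 5 min at 37°C. Stopped on ice, then rapid filtration and scintillation counting. ATP minus AMP uptake taken as net. Nominal 10 or 100 μM antagonist, actual levels by LC-MS/MS. Expressed as % of untreated. Three independent experiments.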
# [8] = biological target: T1, ATP-binding cassette sub-family C member 2; test: Induction of MRP2-mediated E2-17betaG transport in human MRP2 expressing HEK293 cells at 1 to 3 uM during 5 mins; format: ADME, cell-based; settings: hek293, 5 min; procedure, shortened: as §2
# [9] = biological target: T2, ATP-binding cassette sub-family C member 4; test: Inhibition of MRP4-mediated E2-17betaG transport in human MRP4 expressing HEK293 cells at 1 to 3 uM during 5 mins; format: ADME, cell-based; settings: hek293, 5 min; procedure, shortened: as §4
# [10] = biological target: ATP-binding cassette sub-family C member 3 (Homo sapiens, UniProt O15438); test: Inhibition of MRP3-mediated E2-17betaG transport in human MRP3 expressing HEK293 cells in presence of 15 uM E2-17betaG; format: ADME, cell-based
# ATP-binding cassette sub-family C member 3, sequence (O15438 whole entry): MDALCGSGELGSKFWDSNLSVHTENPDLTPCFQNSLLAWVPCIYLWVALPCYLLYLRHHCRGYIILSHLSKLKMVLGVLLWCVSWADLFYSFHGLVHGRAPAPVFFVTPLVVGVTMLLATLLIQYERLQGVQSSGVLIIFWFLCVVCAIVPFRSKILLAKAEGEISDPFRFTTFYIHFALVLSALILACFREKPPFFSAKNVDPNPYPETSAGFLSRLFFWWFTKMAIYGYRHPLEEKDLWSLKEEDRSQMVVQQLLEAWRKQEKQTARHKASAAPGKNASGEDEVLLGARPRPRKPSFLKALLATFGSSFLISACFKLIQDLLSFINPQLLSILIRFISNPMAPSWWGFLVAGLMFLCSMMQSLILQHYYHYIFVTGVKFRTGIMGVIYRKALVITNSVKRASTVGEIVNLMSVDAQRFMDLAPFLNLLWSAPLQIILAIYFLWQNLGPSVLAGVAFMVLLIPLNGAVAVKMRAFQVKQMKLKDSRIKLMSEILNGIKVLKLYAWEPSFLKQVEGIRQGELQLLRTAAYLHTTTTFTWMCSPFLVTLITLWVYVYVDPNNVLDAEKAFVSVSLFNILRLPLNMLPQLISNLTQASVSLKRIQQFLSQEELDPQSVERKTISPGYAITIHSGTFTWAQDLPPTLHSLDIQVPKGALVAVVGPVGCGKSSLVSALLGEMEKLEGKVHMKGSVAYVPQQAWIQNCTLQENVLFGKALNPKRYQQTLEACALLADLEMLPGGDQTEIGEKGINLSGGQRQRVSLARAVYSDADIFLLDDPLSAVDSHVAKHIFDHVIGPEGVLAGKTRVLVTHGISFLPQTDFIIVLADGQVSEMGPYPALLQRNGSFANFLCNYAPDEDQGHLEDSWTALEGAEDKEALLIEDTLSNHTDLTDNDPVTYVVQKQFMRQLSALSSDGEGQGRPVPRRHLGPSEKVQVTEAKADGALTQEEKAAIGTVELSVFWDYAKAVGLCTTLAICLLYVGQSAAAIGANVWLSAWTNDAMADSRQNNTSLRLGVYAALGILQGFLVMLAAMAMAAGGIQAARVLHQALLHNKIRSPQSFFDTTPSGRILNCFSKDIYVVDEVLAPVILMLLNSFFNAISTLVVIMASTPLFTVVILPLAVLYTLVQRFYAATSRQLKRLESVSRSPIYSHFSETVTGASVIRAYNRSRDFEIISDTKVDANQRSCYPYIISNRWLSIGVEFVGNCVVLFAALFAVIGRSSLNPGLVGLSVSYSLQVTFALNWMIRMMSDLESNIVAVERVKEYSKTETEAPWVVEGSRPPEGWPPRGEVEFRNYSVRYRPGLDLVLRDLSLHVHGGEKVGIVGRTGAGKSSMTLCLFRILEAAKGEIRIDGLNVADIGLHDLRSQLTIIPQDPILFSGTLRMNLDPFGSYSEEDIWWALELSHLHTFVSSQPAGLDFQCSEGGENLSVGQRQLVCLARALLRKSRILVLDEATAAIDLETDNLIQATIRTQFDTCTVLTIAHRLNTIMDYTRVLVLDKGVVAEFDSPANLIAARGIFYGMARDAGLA
# Procedure, shortened: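 Vesicles from MRP3-transduced HEK293 cells. 7.5 μg in TS buffer with 4 mM ATP and 10 mM MgCl2, substrate [3H]E2-17βG at 15 μM, with antagonists at high concentrations. Incubated at 37°C, filtered and counted. ATP-dependent uptake calculated by AMP subtraction.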
# [11] = biological target: T1, ATP-binding cassette sub-family C member 2; test: Induction of MRP2-mediated E2-17betaG transport in human MRP2 expressing HEK293 cells at 0.7 to 1.3 uM during 5 mins; format: ADME, cell-based; settings: hek293, 5 min; procedure, shortened: as §2
# [12] = biological target: T2, ATP-binding cassette sub-family C member 4; test: Inhibition of MRP4-mediated E2-17betaG transport in human MRP4 expressing HEK293 cells in presence of 0.1 to 1 uM E2-17betaG
# [13] = biological target: T3, Multidrug resistance-associated protein 1; test: Inhibition of MRP1-mediated E2-17betaG transport in human MRP1 expressing HEK293 cells at 1 to 3 uM during 5 mins; format: ADME, cell-based; settings: hek293, 5 min; procedure, shortened: as §6
# [14] = biological target: T2, ATP-binding cassette sub-family C member 4; test: Noncompetitive inhibition of MRP4-mediated E2-17betaG transport in human MRP4 expressing HEK293 cells by Dixon plot; format: ADME, cell-based
# [15] = biological target: T3, Multidrug resistance-associated protein 1; test: Inhibition of MRP1-mediated E2-17betaG transport in human MRP1 expressing HEK293 cells in presence of 0.16 to 5 uM E2-17betaG
# MRP4 (ABCC4) = biological target: T4, MRP4 (ABCC4) (Homo sapiens, UniProt O15439); test: as §3; format: ADME, cell-based; settings: probe E2-17betaG; procedure, shortened: as §4
# T4 sequence (O15439 whole entry): T2 sequence (O15439 whole entry)
# MRP1 (ABCC1) = MRP1 (ABCC1) (Homo sapiens, UniProt P33527); test: as §5; format: ADME, cell-based; settings: probe E2-17betaG; procedure, shortened: as §6
# MRP1 (ABCC1), sequence (P33527 whole entry): as the sequence (P33527 whole entry) above
Compound,ED50 (Rattus norvegicus) [mg/kg],Retention_time [3] [min],Activity [5] [%],Activity [8] [%],inhibition (INH) [9],inhibition (INH) [10],Activity [11] [%],inhibition (INH) [12],inhibition (INH) [13],further results
CCN(CC)S(=O)(=O)NC(=NC)N1CC(c2ccccc2)C(c2ccc(Cl)cc2)=N1 (configuration not stated),0.2,4.2,,,,,,,,Activity [1]: 543%; inhibition (INH) [2]: Active; inhibition (INH) [4]: Not Active
CN=C(NS(=O)(=O)N1CCCC1)N1CC(c2ccccc2)C(c2ccc(Cl)cc2)=N1 (configuration not stated),0.7,3.5,543,,,,,,,inhibition (INH) [6]: Active; inhibition (INH) [7]: Active
CN/C(=N\S(=O)(=O)N1CCCCCC1)N1CC(c2ccccc2)C(c2ccc(Cl)cc2)=N1 (configuration not stated),0.1,4.8,,349,Not Active,Active,256,Active,Not Active,"inhibition (INH) ([14]; human, hek293): Active"
CNC(=NS(=O)(=O)N1CCCCCCC1)N1CC(c2ccccc2)C(c2ccc(Cl)cc2)=N1 (configuration not stated),,5.4,,349,Not Active,,256,,Not Active,
CCN(C)S(=O)(=O)NC(=NC)N1CC(c2ccccc2)C(c2ccc(Cl)cc2)=N1 (configuration not stated),,3.8,543,,,Active,,Active,,"inhibition (INH) [15]: Active; inhibition at 5 min, 12 µM (MRP4 (ABCC4)): -72%; inhibition at 5 min, 12 µM (MRP1 (ABCC1)): -34%; Ki [14]: 7 µM"
